Calls of active or inactive are those of the source. The rule behind the calls is not given here.
Key:
Mus musculus = experiment: Cardioprotective activity in C57BL/6 mouse model of LAD coronary artery ligation-induced myocardial infarction assessed as reduction in LV chamber area at 0.3 mg/kg, po and measured after 28 days; format: functional, organism-based; settings: time 28.0 day
Outline: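 Male C57BL/6 mice (10-12 weeks) underwent permanent LAD ligation under ketamine/xylazine, with shams having an untightened suture. Compound (0.3 mg/kg/d) or vehicle was given by oral gavage once daily (5 mL/kg) from post-MI day 4 for 24 days. Endpoints were taken at 28 days post-MI; scar length was quantified from LV cross sections.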

[1] = Half life in cynomolgus monkey at 3 mg/kg, po by LC-MS/MS analysis; format: ADME, organism-based, Macaca fascicularis; settings: in vivo
Outline: (§1)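 Male animals dosed orally with a suspension in 0.5% MC. Blood was taken into EDTA 2K capillaries and plasma was stored frozen. Plasma was mixed with methanol/acetonitrile (1:1) plus internal standard, centrifuged, and drug was measured by LC-MS/MS. AUC0-inf was obtained by the trapezoidal rule, extrapolated with kel from the terminal phase. t1/2 = ln2/kel.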

[2] = Oral bioavailability in cynomolgus monkey at 3 mg/kg by LC-MS/MS analysis; format: ADME, organism-based, Macaca fascicularis; settings: in vivo
Outline: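 Oral bioavailability = (AUC0-inf,po/dose po)/(AUC0-inf,iv/dose iv) × 100. Oral dosing used a 0.5% MC suspension. IV dosing used a DMSO/PEG400/saline (5/47.5/47.5) solution, with CD1(ICR) mice for the iv arm. Plasma drug levels were measured by LC-MS/MS after methanol/acetonitrile extraction with internal standard.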

[3] = molecular target: T1, Formyl peptide receptor 2 (Mus musculus, UniProt O88536); experiment: Agonist activity at mouse FPR2 expressed in HEK 293 cells co-expressing Galpha15 measured every 1.5 sec for 80 sec by Fluo-4 NW staining based scanning fluorometric method; format: cell-based, HEK293
T1 sequence (O88536 whole entry): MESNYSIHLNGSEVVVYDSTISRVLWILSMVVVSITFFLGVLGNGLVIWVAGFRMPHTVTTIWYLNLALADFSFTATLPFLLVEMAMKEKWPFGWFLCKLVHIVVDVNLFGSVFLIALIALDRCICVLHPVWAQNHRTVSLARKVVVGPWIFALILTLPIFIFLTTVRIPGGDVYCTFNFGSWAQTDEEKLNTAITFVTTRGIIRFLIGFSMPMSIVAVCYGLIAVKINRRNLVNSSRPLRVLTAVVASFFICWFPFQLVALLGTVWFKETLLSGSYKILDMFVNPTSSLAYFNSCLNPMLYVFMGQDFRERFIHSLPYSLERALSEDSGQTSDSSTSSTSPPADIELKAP
Outline: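 HEK293 cells were transiently co-transfected with FPR plus Gα15 (Lipofectamine 2000), then reseeded after 24 h on poly-D-lysine plates and grown one more day. Cells were loaded with Fluo-4 NW for 45 min at 37°C. Compound was added and fluorescence (ex 485/em 525 nm) read for 80 s at 1.5 s intervals. Response = maximal peak minus basal.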

[4] = Half life in Crl:CD(SD) rat at 1 mg/kg, po by LC-MS/MS analysis; format: ADME, organism-based; settings: in vivo; outline: as §1
[5] = Cmax in BALB/cCrSlc mouse at 1 mg/kg, po by LC-MS/MS analysis; format: ADME, organism-based; design: route oral, dose 1 mg/kg; settings: in vivo; outline: as §1
CHO = experiment: Selectivity ratio of agonist activity at mouse FPR1 expressed in CHO cells to agonist activity at mouse FPR2 expressed in CHO cells; format: cell-based
Outline: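 Ratio of FPR1 to FPR2 EC50 from the CHO-cell forskolin/IBMX cAMP HTRF assay, 30 min at room temperature, 4-parameter logistic fit.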

[6] = Half life in Beagle dog at 1 mg/kg, po by LC-MS/MS analysis; format: ADME, organism-based, Canis lupus familiaris; settings: in vivo; outline: as §1
fMet-Leu-Phe receptor = molecular target: T2, fMet-Leu-Phe receptor (Mus musculus, UniProt P33766); experiment: Agonist activity at mouse FPR1 expressed in CHO cells assessed as reduction cAMP accumulation incubated for 1 hr by TR-FRET assay; format: functional, cell-based
T2 sequence (P33766 whole entry): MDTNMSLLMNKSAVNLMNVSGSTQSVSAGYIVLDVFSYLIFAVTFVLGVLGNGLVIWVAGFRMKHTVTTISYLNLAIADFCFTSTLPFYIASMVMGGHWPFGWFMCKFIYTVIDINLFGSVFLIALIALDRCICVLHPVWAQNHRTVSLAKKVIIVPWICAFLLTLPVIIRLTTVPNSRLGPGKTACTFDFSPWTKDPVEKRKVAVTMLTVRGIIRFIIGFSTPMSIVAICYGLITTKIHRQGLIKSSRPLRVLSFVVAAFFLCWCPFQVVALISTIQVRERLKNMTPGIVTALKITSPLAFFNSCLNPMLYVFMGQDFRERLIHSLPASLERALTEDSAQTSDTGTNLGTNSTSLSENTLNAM

[7] = Volume of distribution at steady state in Crl:CD(SD) rat at 1 mg/kg, iv by LC-MS/MS analysis; format: ADME, organism-based; settings: in vivo, read-out: Vdss
Outline: (§2)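 Male animals received intravenous solution in DMSO/PEG400/saline (5/47.5/47.5). EDTA plasma was extracted with methanol/acetonitrile (1:1) plus internal standard and quantified by LC-MS/MS. AUC0-inf was calculated by the trapezoidal rule with terminal-phase kel extrapolation.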

[8] = AUC (0 to infinity) in BALB/cCrSlc mouse at 1 mg/kg, po by LC-MS/MS analysis; format: ADME, organism-based; design: time infinity, route oral, dose 1 mg/kg; settings: in vivo; outline: as §1
[9] = molecular target: T1, Formyl peptide receptor 2; experiment: Agonist activity at mouse FPR2 expressed in CHO cells assessed as reduction cAMP accumulation incubated for 1 hr by TR-FRET assay; format: cell-based
[10] = AUC (0 to infinity) in cynomolgus monkey at 3 mg/kg, po by LC-MS/MS analysis; format: ADME, organism-based, Macaca fascicularis; design: time infinity, route oral, dose 3 mg/kg; settings: in vivo; outline: as §1
[11] = AUC (0 to infinity) in Beagle dog at 1 mg/kg, po by LC-MS/MS analysis; format: ADME, organism-based, Canis lupus familiaris; design: route oral, time infinity, dose 1 mg/kg; settings: in vivo; outline: as §1
[12] = Cmax in cynomolgus monkey at 3 mg/kg, po by LC-MS/MS analysis; format: ADME, organism-based, Macaca fascicularis; design: route oral, dose 3 mg/kg; settings: in vivo; outline: as §1
[13] = Cmax in Beagle dog at 1 mg/kg, po by LC-MS/MS analysis; format: ADME, organism-based, Canis lupus familiaris; design: route oral, dose 1 mg/kg; settings: in vivo; outline: as §1
[14] = Total clearance in Crl:CD1(ICR) mouse at 0.5 mg/kg, iv by LC-MS/MS analysis; format: ADME, organism-based; settings: in vivo; outline: as §2

half-life [1]: 5 h
bioavailability [2]: 49%
EC50 [3]: 3.4 nM
half-life [4]: 3.8 h
Cmax [5]: 0.16 µM
half-life [6]: 2.5 h
EC50 (fMet-Leu-Phe receptor): 500 nM
Vd [7]: 3 L/kg
AUC(0-inf) [8]: 0.12 µM·h
EC50 [9]: 0.5 nM
AUC(0-inf) [10]: 5.8 µM·h
AUC(0-inf) [11]: 5.7 µM·h
Cmax [12]: 0.8 µM
Cmax [13]: 0.82 µM
clearance [14]: 5.4 L/h/kg
Compound: COc1cc(F)c([C@@H]2CNC(=O)[C@H]2NC(=O)Nc2ccccc2)c(F)c1 [BMS-986235]
Activity (Mus musculus): Active
Ratio EC50 (CHO): 1000
